The nature of series [1]: AUC (0 to 24 hrs) in Balb/C mouse at 10 mg/kg, po qd. It is filed as ADME, organism-based. The conditions noted are these: in vivo. Also noted: time < 24 hr, dose 10 mg/kg, route oral. An outline of the steps: (§1)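 Compound given orally to mice. Plasma levels were followed over time, and Cmax, Tmax and AUC0–24 were taken from the plasma concentration–time profile.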
A short description of series [2]: Fraction unbound in mouse plasma. It is filed as ADME, cell-free.
Series [3] has as its system Mus musculus. In words: Toxicity in C57/BL6 mouse xenografted with mouse MC38 cells assessed as body weight loss at 25 to 50 mg/kg, po qd for 28 days measured twice weekly. It is filed as organism-based. The conditions noted are these: in vivo, 672 h. An outline of the steps:
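Nine C57/BL6 mice per group were injected subcutaneously with 1 × 10^6 MC38 cells. Tumors were measured on day 6, then mice were randomized. Compound was given orally every day for 28 days, alone or with anti-PD-1 antibody (IP every 4 days, three doses). Tumor volumes were measured twice weekly, and body weight loss (>5%) was monitored.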

Series [4] in a line: Fraction unbound in human plasma. It is filed as ADME, cell-free.
The nature of series [5]: Cmax in Balb/C mouse at 10 mg/kg, po qd. In kind it is ADME, organism-based. On the set-up: dose 10 mg/kg, route oral. The conditions noted are these: in vivo. Put shortly: as §1
A short description of series [6]: Metabolic stability in mouse liver microsomes assessed as parent compound remaining. It is filed as ADME, microsome. In general terms: Microsomes from liver hold many membrane-bound enzymes, among them those of drug oxidation.
Series [7] can be described thus: Fraction unbound in rat plasma. In kind it is ADME, cell-free.
Series [8] is described as follows: Metabolic stability in human liver microsomes assessed as parent compound remaining. In kind it is ADME, microsome.
Series [9] is described as follows: Tmax in Balb/C mouse at 10 mg/kg, po qd. It is filed as ADME, organism-based. Conditions: in vivo. An outline of the steps: as §1
Series [10] is described as follows: Metabolic stability in rat liver microsomes assessed as parent compound remaining. It is filed as ADME, microsome.
Series [11] in a line: Tmax in Balb/C mouse at 50 mg/kg, po bid. Conditions: in vivo. It is filed as ADME, organism-based. Put shortly: as §1
A short description of series [12]: AUC (0 to 24 hrs) in Balb/C mouse at 50 mg/kg, po bid. It is filed as ADME, organism-based. Also noted: time < 24 hr, dose 50 mg/kg, route oral. Conditions: in vivo. An outline of the steps:
as §1

Series [13] in a line: Cmax in Balb/C mouse at 50 mg/kg, po bid. In kind it is ADME, organism-based. Conditions: in vivo. Also noted: dose 50 mg/kg, route oral. An outline of the steps: as §1

Broadly, the AUC is concentration integrated over time. The low end stands for less exposure, the high end for more exposure. The fraction unbound is free concentration divided by total concentration. A lower fraction unbound goes with extensive binding. What is called Cmax is the maximum level reached in the sampled fluid or tissue. As a reminder, the Tmax is the time from dosing to the highest level. As to `[2H]C([2H])([2H])Oc1ccc(-c2c(-c3ccnc(NC(C)=O)c3)[nH]c3cccnc23)nc1`, in series [1], the area under the curve (AUC) at 24 h turned out to be 19.5 µM·h. Also, the fraction unbound in [2] was 0.12; in series [4] it was 0.24; in series [7], 0.25. Further, the Activity in [3] was < 5%. The same molecule gave a Cmax in series [5] of 5.3 µM. Also, the Stability is 74% in [6], 96% in series [8] and 89% in series [10]. Also, the time of peak concentration (Tmax) in series [9] worked out at 1 h.

Regarding `CC(=O)Nc1cc(-c2[nH]c3cccnc3c2-c2cccc(C(F)F)n2)ccn1`, the results for the fraction unbound in series [2], in series [4] and in series [7] were 0.05, 0.09 and 0.18, respectively. Moreover, the time to peak (Tmax) in [11] was determined as 1 h. The figures for the Stability in series [6], in series [8] and in [10] were 66%, 60% and 85%, respectively. In [12], the AUC at 24 h worked out at 14.1 µM·h. In [13], this molecule came in with a Cmax of 7.4 µM.

The values are drawn from ChEMBL document CHEMBL4266061, “Discovery of 4-Azaindole Inhibitors of TGFβRI as Immuno-oncology Agents” (ACS Med Chem Lett, 2018).
